# Results taken from ChEMBL document CHEMBL5058577, “EUbOPEN Chemogenomics Library 2 (Multiplex)” (2022).
# Tested on: U2OS
# Assay: Multiplex assay against U2OS
# Type: toxicity, cell-based
# Conditions: human
# Procedure, shortened: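 Cells stained live at seeding with Hoechst33342, BioTracker Green Microtubule Cytoskeleton Dye, MitoTracker Red and Annexin V Alexa Fluor 680 were imaged on a CQ1 microscope at 37°C and 5% CO2 after compound addition. Their classification by CellPathfinder machine-learning gating ran from Hoechst high-intensity objects versus normal cells, to healthy, pyknosed or fragmented nuclei among normal cells, to mitotic or apoptotic among pyknosed cells. Tubulin, mitochondrial-mass and membrane-permeability phenotypes are per cents of healthy-nucleus cells.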
# [1] = 12 h, 1 µM, compound concentration 1 uM, replicate 1
# [2] = 12 h, 1 µM, compound concentration 1 uM, replicate 2
# [3] = 12 h, 10 µM, compound concentration 10 uM, replicate 1
# [4] = 12 h, 10 µM, compound concentration 10 uM, replicate 2
# [5] = 24 h, 1 µM, compound concentration 1 uM, replicate 1
# [6] = 24 h, 1 µM, compound concentration 1 uM, replicate 2
# [7] = 24 h, 10 µM, compound concentration 10 uM, replicate 1
# [8] = 24 h, 10 µM, compound concentration 10 uM, replicate 2
# [9] = 48 h, 1 µM, compound concentration 1 uM, replicate 1
# [10] = 48 h, 1 µM, compound concentration 1 uM, replicate 2
# [11] = 48 h, 10 µM, compound concentration 10 uM, replicate 1
# [12] = 48 h, 10 µM, compound concentration 10 uM, replicate 2
smiles,measurement,setting,value
Cc1ccc(/C(=C\CN2CCCC2)c2ccccn2)cc1 [TRIPROLIDINE],Population Apoptotic (%),[1],85%
same,Population Fragmented Nuclei (%),[1],29%
same,Population Healthy Nuclei (%),[1],61%
same,Population Hoechst High Intensity Objects (%),[1],2%
same,Population Membrane Permeable-Phenotype (%),[1],4%
same,Population Mitochondria Different-Phenotype (%),[1],2%
same,Population Mitotic Cells (%),[1],15%
same,Population Normal (%),[1],97%
same,Population Pyknosed Nuclei (%),[1],8%
same,Population Tubulin-Different-Phenotype (%),[1],1%
same,Total Cell Count,[1],244
same,Population Fragmented Nuclei (%),[2],18%
same,Population Healthy Nuclei (%),[2],70%
same,Population Hoechst High Intensity Objects (%),[2],3%
same,Population Membrane Permeable-Phenotype (%),[2],6%
same,Population Mitochondria Different-Phenotype (%),[2],1%
same,Population Mitotic Cells (%),[2],14%
same,Population Normal (%),[2],96%
same,Population Pyknosed Nuclei (%),[2],11%
same,Population Tubulin-Different-Phenotype (%),[2],5%
same,Total Cell Count,[2],126
same,Population Apoptotic (%),[3],87%
same,Population Fragmented Nuclei (%),[3],25%
same,Population Healthy Nuclei (%),[3],64%
same,Population Hoechst High Intensity Objects (%),[3],3%
same,Population Membrane Permeable-Phenotype (%),[3],29%
same,Population Mitochondria Different-Phenotype (%),[3],23%
same,Population Mitotic Cells (%),[3],12%
same,Population Normal (%),[3],96%
same,Population Pyknosed Nuclei (%),[3],9%
same,Population Tubulin-Different-Phenotype (%),[3],24%
same,Total Cell Count,[3],264
same,Population Apoptotic (%),[4],75%
same,Population Fragmented Nuclei (%),[4],15%
same,Population Healthy Nuclei (%),[4],77%
same,Population Hoechst High Intensity Objects (%),[4],0%
same,Population Membrane Permeable-Phenotype (%),[4],14%
same,Population Mitochondria Different-Phenotype (%),[4],18%
same,Population Mitotic Cells (%),[4],25%
same,Population Normal (%),[4],99%
same,Population Pyknosed Nuclei (%),[4],7%
same,Population Tubulin-Different-Phenotype (%),[4],15%
same,Total Cell Count,[4],114
same,Population Apoptotic (%),[5],89%
same,Population Fragmented Nuclei (%),[5],23%
same,Population Healthy Nuclei (%),[5],66%
same,Population Hoechst High Intensity Objects (%),[5],1%
same,Population Membrane Permeable-Phenotype (%),[5],4%
same,Population Mitochondria Different-Phenotype (%),[5],3%
same,Population Mitotic Cells (%),[5],10%
same,Population Normal (%),[5],98%
same,Population Pyknosed Nuclei (%),[5],9%
same,Population Tubulin-Different-Phenotype (%),[5],2%
same,Total Cell Count,[5],297
same,Population Apoptotic (%),[6],81%
same,Population Fragmented Nuclei (%),[6],20%
same,Population Healthy Nuclei (%),[6],68%
same,Population Hoechst High Intensity Objects (%),[6],4%
same,Population Membrane Permeable-Phenotype (%),[6],9%
same,Population Mitochondria Different-Phenotype (%),[6],6%
same,Population Mitotic Cells (%),[6],18%
same,Population Normal (%),[6],96%
same,Population Pyknosed Nuclei (%),[6],11%
same,Population Tubulin-Different-Phenotype (%),[6],5%
same,Total Cell Count,[6],150
same,Population Apoptotic (%),[7],75%
same,Population Fragmented Nuclei (%),[7],27%
same,Population Healthy Nuclei (%),[7],62%
same,Population Hoechst High Intensity Objects (%),[7],2%
same,Population Membrane Permeable-Phenotype (%),[7],12%
same,Population Mitochondria Different-Phenotype (%),[7],15%
same,Population Mitotic Cells (%),[7],24%
same,Population Normal (%),[7],97%
same,Population Pyknosed Nuclei (%),[7],10%
same,Population Tubulin-Different-Phenotype (%),[7],8%
same,Total Cell Count,[7],320
same,Population Apoptotic (%),[8],78%
same,Population Fragmented Nuclei (%),[8],19%
same,Population Healthy Nuclei (%),[8],70%
same,Population Hoechst High Intensity Objects (%),[8],1%
same,Population Membrane Permeable-Phenotype (%),[8],11%
same,Population Mitochondria Different-Phenotype (%),[8],13%
same,Population Mitotic Cells (%),[8],21%
same,Population Normal (%),[8],98%
same,Population Pyknosed Nuclei (%),[8],9%
same,Population Tubulin-Different-Phenotype (%),[8],6%
same,Total Cell Count,[8],149
same,Population Apoptotic (%),[9],86%
same,Population Fragmented Nuclei (%),[9],17%
same,Population Healthy Nuclei (%),[9],73%
same,Population Hoechst High Intensity Objects (%),[9],2%
same,Population Membrane Permeable-Phenotype (%),[9],3%
same,Population Mitochondria Different-Phenotype (%),[9],3%
same,Population Mitotic Cells (%),[9],13%
same,Population Normal (%),[9],97%
same,Population Pyknosed Nuclei (%),[9],9%
same,Population Tubulin-Different-Phenotype (%),[9],3%
same,Total Cell Count,[9],398
same,Population Apoptotic (%),[10],76%
same,Population Healthy Nuclei (%),[10],75%
same,Population Hoechst High Intensity Objects (%),[10],3%
same,Population Membrane Permeable-Phenotype (%),[10],5%
same,Population Mitotic Cells (%),[10],23%
same,Population Normal (%),[10],96%
same,Population Pyknosed Nuclei (%),[10],6%
same,Population Tubulin-Different-Phenotype (%),[10],4%
same,Total Cell Count,[10],209
same,Population Apoptotic (%),[11],86%
same,Population Fragmented Nuclei (%),[11],24%
same,Population Healthy Nuclei (%),[11],65%
same,Population Hoechst High Intensity Objects (%),[11],2%
same,Population Membrane Permeable-Phenotype (%),[11],11%
same,Population Mitochondria Different-Phenotype (%),[11],8%
same,Population Mitotic Cells (%),[11],13%
same,Population Normal (%),[11],97%
same,Population Pyknosed Nuclei (%),[11],9%
same,Population Tubulin-Different-Phenotype (%),[11],7%
same,Total Cell Count,[11],453
same,Population Apoptotic (%),[12],89%
same,Population Fragmented Nuclei (%),[12],15%
same,Population Healthy Nuclei (%),[12],74%
same,Population Hoechst High Intensity Objects (%),[12],4%
same,Population Membrane Permeable-Phenotype (%),[12],9%
same,Population Mitotic Cells (%),[12],10%
same,Population Normal (%),[12],95%
same,Population Tubulin-Different-Phenotype (%),[12],6%
same,Total Cell Count,[12],203
CCCC(CCC)C(=O)O [VALPROIC ACID],Population Apoptotic (%),[1],72%
same,Population Fragmented Nuclei (%),[1],28%
same,Population Healthy Nuclei (%),[1],63%
same,Population Hoechst High Intensity Objects (%),[1],6%
same,Population Membrane Permeable-Phenotype (%),[1],9%
same,Population Mitochondria Different-Phenotype (%),[1],7%
same,Population Mitotic Cells (%),[1],27%
same,Population Normal (%),[1],93%
same,Population Pyknosed Nuclei (%),[1],8%
same,Population Tubulin-Different-Phenotype (%),[1],8%
same,Population Apoptotic (%),[2],66%
same,Population Fragmented Nuclei (%),[2],14%
same,Population Healthy Nuclei (%),[2],77%
same,Population Hoechst High Intensity Objects (%),[2],2%
same,Population Membrane Permeable-Phenotype (%),[2],8%
same,Population Mitochondria Different-Phenotype (%),[2],3%
same,Population Mitotic Cells (%),[2],33%
same,Population Normal (%),[2],97%
same,Population Tubulin-Different-Phenotype (%),[2],6%
same,Population Apoptotic (%),[3],77%
same,Population Fragmented Nuclei (%),[3],30%
same,Population Healthy Nuclei (%),[3],66%
same,Population Hoechst High Intensity Objects (%),[3],4%
same,Population Membrane Permeable-Phenotype (%),[3],6%
same,Population Mitochondria Different-Phenotype (%),[3],3%
same,Population Mitotic Cells (%),[3],22%
same,Population Normal (%),[3],95%
same,Population Pyknosed Nuclei (%),[3],3%
same,Population Tubulin-Different-Phenotype (%),[3],4%
same,Population Apoptotic (%),[4],85%
same,Population Fragmented Nuclei (%),[4],21%
same,Population Healthy Nuclei (%),[4],70%
same,Population Hoechst High Intensity Objects (%),[4],0%
same,Population Membrane Permeable-Phenotype (%),[4],4%
same,Population Mitochondria Different-Phenotype (%),[4],4%
same,Population Mitotic Cells (%),[4],14%
same,Population Normal (%),[4],100%
same,Population Pyknosed Nuclei (%),[4],7%
same,Population Apoptotic (%),[5],84%
same,Population Fragmented Nuclei (%),[5],24%
same,Population Healthy Nuclei (%),[5],66%
same,Population Hoechst High Intensity Objects (%),[5],6%
same,Population Membrane Permeable-Phenotype (%),[5],9%
same,Population Mitochondria Different-Phenotype (%),[5],6%
same,Population Mitotic Cells (%),[5],16%
same,Population Normal (%),[5],93%
same,Population Pyknosed Nuclei (%),[5],8%
same,Population Tubulin-Different-Phenotype (%),[5],9%
same,Population Apoptotic (%),[6],100%
same,Population Fragmented Nuclei (%),[6],17%
same,Population Healthy Nuclei (%),[6],74%
same,Population Hoechst High Intensity Objects (%),[6],3%
same,Population Mitochondria Different-Phenotype (%),[6],2%
same,Population Mitotic Cells (%),[6],0%
same,Population Normal (%),[6],96%
same,Population Tubulin-Different-Phenotype (%),[6],7%
same,Population Apoptotic (%),[7],83%
same,Population Fragmented Nuclei (%),[7],25%
same,Population Healthy Nuclei (%),[7],71%
same,Population Hoechst High Intensity Objects (%),[7],2%
same,Population Membrane Permeable-Phenotype (%),[7],4%
same,Population Mitochondria Different-Phenotype (%),[7],3%
same,Population Mitotic Cells (%),[7],16%
same,Population Normal (%),[7],97%
same,Population Pyknosed Nuclei (%),[7],3%
same,Population Tubulin-Different-Phenotype (%),[7],3%
same,Population Apoptotic (%),[8],100%
same,Population Fragmented Nuclei (%),[8],17%
same,Population Healthy Nuclei (%),[8],78%
same,Population Hoechst High Intensity Objects (%),[8],0%
same,Population Membrane Permeable-Phenotype (%),[8],8%
same,Population Mitochondria Different-Phenotype (%),[8],4%
same,Population Mitotic Cells (%),[8],0%
same,Population Normal (%),[8],100%
same,Population Pyknosed Nuclei (%),[8],4%
same,Population Tubulin-Different-Phenotype (%),[8],5%
same,Population Apoptotic (%),[9],76%
same,Population Fragmented Nuclei (%),[9],20%
same,Population Healthy Nuclei (%),[9],69%
same,Population Hoechst High Intensity Objects (%),[9],3%
same,Population Membrane Permeable-Phenotype (%),[9],7%
same,Population Mitochondria Different-Phenotype (%),[9],5%
same,Population Mitotic Cells (%),[9],23%
same,Population Normal (%),[9],96%
same,Population Pyknosed Nuclei (%),[9],9%
same,Population Tubulin-Different-Phenotype (%),[9],5%
same,Population Apoptotic (%),[10],91%
same,Population Fragmented Nuclei (%),[10],16%
same,Population Healthy Nuclei (%),[10],72%
same,Population Membrane Permeable-Phenotype (%),[10],8%
same,Population Mitotic Cells (%),[10],8%
same,Population Pyknosed Nuclei (%),[10],11%
same,Population Tubulin-Different-Phenotype (%),[10],6%
same,Population Apoptotic (%),[11],91%
same,Population Fragmented Nuclei (%),[11],20%
same,Population Healthy Nuclei (%),[11],71%
same,Population Hoechst High Intensity Objects (%),[11],2%
same,Population Membrane Permeable-Phenotype (%),[11],3%
same,Population Mitochondria Different-Phenotype (%),[11],2%
same,Population Mitotic Cells (%),[11],8%
same,Population Normal (%),[11],97%
same,Population Pyknosed Nuclei (%),[11],7%
same,Population Tubulin-Different-Phenotype (%),[11],1%
same,Population Apoptotic (%),[12],93%
same,Population Hoechst High Intensity Objects (%),[12],1%
same,Population Membrane Permeable-Phenotype (%),[12],9%
same,Population Mitotic Cells (%),[12],6%
same,Population Normal (%),[12],98%
same,Population Tubulin-Different-Phenotype (%),[12],4%
